Data set [1] in a line: melting temperature; fluorescence melt of hairpins on a sequencing array, two-state fit, raised by 9.35 °C to match UV melts. The conditions noted are these: sodium 0.088 M. A digest of the protocol:
(§1)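 Melting temperature and folding enthalpy were derived from bootstrapped two-state fits. The fitted temperatures were raised by 9.35 °C to agree with UV melts, and four replicates were combined by inverse variance. The underlying data were Cy3 fluorescence images of library hairpins, with annealed Cy3 and quencher oligos, on a sequenced MiSeq flow cell in 50 mM Na-HEPES pH 8.0, 25 mM NaCl, taken in 2.5 °C steps up to 60 °C, normalised to pre-quench Cy3 and to control constructs.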

Data set [2] can be described thus: folding enthalpy; higher = less favourable; fluorescence melt of hairpins on a sequencing array, two-state fit. Particulars: sodium 0.088 M. The method, boiled down: as §1

Take GATCATACCCATGATC ((((((....)))))): the Tm in data set [1] was 46.5 °C. For the same sequence, the folding enthalpy in data set [2] is -38.6 kcal/mol.
As to GATCATACTTATGATC ((((((....)))))), the Tm in data set [1] is 48.5 °C. The folding enthalpy in data set [2] was -37 kcal/mol.
Taken in the same sequence, the figures for GATCATAGGAATGATC ((((((....)))))) were 44.3 °C and -26 kcal/mol.
For the sequence GATCATATCAATGATC ((((((....)))))), in data set [1], the Tm was determined as 48.3 °C. In addition, in data set [2], the folding enthalpy is -27.9 kcal/mol.
Consider GATCATATCATGATC ((((((...)))))), for which, in data set [1], the Tm was 50.4 °C. Besides, the folding enthalpy in data set [2] was -37.2 kcal/mol.
On to GATCATATCGATGATC ((((((....)))))), for which, in data set [1], the Tm stood at 47.4 °C. The folding enthalpy in data set [2] is -34.3 kcal/mol.
On to GATCATATCTATGATC ((((((....)))))), for which, in data set [1], the Tm was determined as 48.5 °C. Further, in data set [2], the folding enthalpy is -41.6 kcal/mol.
Turning to GATCATATGAATGATC ((((((....)))))), the Tm in data set [1] was found to be 45.7 °C. Besides, the folding enthalpy in data set [2] is -31.7 kcal/mol.
Taken in the same sequence, the figures for GATCATCAAATGATC ((((((...)))))) were 41.1 °C and -25.1 kcal/mol.
On the same counts, the results for GATCATCAAGATGATC ((((((....)))))) are 49.8 °C and -40.4 kcal/mol.
On the same counts, the results for GATCATCACTATGATC ((((((....)))))) are 48.6 °C and -31.3 kcal/mol.
On to GATCATCATAATGATC ((((((....)))))), for which the Tm in data set [1] worked out at 47.1 °C. The folding enthalpy in data set [2] was -36.3 kcal/mol.
Turning to GATCATCATTATGATC ((((((....)))))), the Tm in data set [1] came out at 46.8 °C. Moreover, the folding enthalpy in data set [2] is -34.6 kcal/mol.
Turning to GATCATCCATATGATC ((((((....)))))), the Tm in data set [1] is 47 °C. The folding enthalpy in data set [2] is -34.9 kcal/mol.
On to GATCATCCCAATGATC ((((((....)))))), for which, in data set [1], the Tm is 48.2 °C. Also, in data set [2], the folding enthalpy was -36.2 kcal/mol.
For GATCATCCGATGATC ((((((...)))))), the Tm in data set [1] was 46.8 °C. The folding enthalpy in data set [2] was -33.3 kcal/mol.
On to GATCATCCGTATGATC ((((((....)))))), for which the Tm in data set [1] was determined as 47.8 °C. Besides, the folding enthalpy in data set [2] was -38.9 kcal/mol.
As to GATCATCCTGATGATC ((((((....)))))), in data set [1], the Tm turned out to be 54.5 °C. Also, the folding enthalpy in data set [2] was -41.7 kcal/mol.
As to GATCATCGAATGATC ((((((...)))))), the Tm in data set [1] was found to be 43.6 °C. In addition, the folding enthalpy in data set [2] is -25.6 kcal/mol.
On the same counts, the results for GATCATCGAGATGATC ((((((....)))))) are 54.2 °C and -45.2 kcal/mol.
GATCATCGGCATGATC ((((((....)))))): in data set [1], the Tm was 44.7 °C. Besides, the folding enthalpy in data set [2] was -32 kcal/mol.
As to GATCATCTACATGATC ((((((....)))))), the Tm in data set [1] worked out at 46.2 °C. Moreover, the folding enthalpy in data set [2] was -38.5 kcal/mol.
On the same counts, the results for GATCATCTCTATGATC ((((((....)))))) are 47.1 °C and -38.9 kcal/mol.
For the sequence GATCATCTGATGATC ((((((...)))))), the Tm in data set [1] was 46.3 °C. For the same sequence, the folding enthalpy in data set [2] was -37.5 kcal/mol.
For GATCATGAATATGATC ((((((....)))))), the Tm in data set [1] was 54.5 °C. Also, in data set [2], the folding enthalpy is -46.8 kcal/mol.
As for GATCATGATCATGATC ((((((....)))))), the Tm in data set [1] was 51.4 °C. The folding enthalpy in data set [2] is -52.3 kcal/mol.
Take GATCATGATGATGATC ((((((....)))))): in data set [1], the Tm was 47.5 °C. Further, the folding enthalpy in data set [2] was -32.3 kcal/mol.
Take GATCATGCAATGATC ((((((...)))))): in data set [1], the Tm is 59.2 °C. For the same sequence, the folding enthalpy in data set [2] is -46 kcal/mol.
As for GATCATGCATATGATC ((((((....)))))), the Tm in data set [1] was found to be 55.4 °C. Further, the folding enthalpy in data set [2] is -55.8 kcal/mol.
Taken in the same sequence, the figures for GATCATGCCCATGATC ((((((....)))))) were 53.5 °C and -43 kcal/mol.
Consider GATCATGCGAAAGCAATC (((..(((....)))))), for which the Tm in data set [1] was 22.5 °C. Besides, the folding enthalpy in data set [2] is -9.85 kcal/mol.
As to GATCATGCGCATGATC ((((((....)))))), the Tm in data set [1] was 57.2 °C. Moreover, the folding enthalpy in data set [2] was -57.1 kcal/mol.
Take GATCATGCTAATGATC ((((((....)))))): in data set [1], the Tm worked out at 57.2 °C. Further, the folding enthalpy in data set [2] was -42.7 kcal/mol.
Take GATCATGCTATGATC ((((((...)))))): the Tm in data set [1] worked out at 49.9 °C. Besides, in data set [2], the folding enthalpy is -27.9 kcal/mol.
For GATCATGGCTATGATC ((((((....)))))), the Tm in data set [1] was determined as 53.7 °C. Moreover, the folding enthalpy in data set [2] was -40.6 kcal/mol.
On the same counts, the results for GATCATGGTATGATC ((((((...)))))) are 48.9 °C and -36.3 kcal/mol.
With GATCATGTAATGATC ((((((...)))))), the Tm in data set [1] turned out to be 57.4 °C. For the same sequence, in data set [2], the folding enthalpy is -39.8 kcal/mol.
With GATCATGTCAATGATC ((((((....)))))), the Tm in data set [1] worked out at 56.9 °C. Moreover, the folding enthalpy in data set [2] is -40 kcal/mol.

The values are drawn from the array DNA melting data of Ke et al. (doi:10.1101/2024.01.08.574731).
